# ChEMBL document CHEMBL3872287, “Novel 2-Substituted 7-Azaindole and 7-Azaindazole Analogues as Potential Antiviral Agents for the Treatment of Influenza” (ACS Med Chem Lett, 2017)
# Legend:
# aldehyde oxidase [1] = molecular target: T1, aldehyde oxidase (Homo sapiens, UniProt Q06278); experiment: Drug metabolism in human liver cytosol assessed as aldehyde oxidase-mediated metabolism by measuring amount of parent compound remaining measured over 4 hrs in absence of aldehyde oxidase inhibitor raloxifene by MS/MS analysis; format: ADME; settings: read-out: Stability
# T1 sequence (Q06278 whole entry): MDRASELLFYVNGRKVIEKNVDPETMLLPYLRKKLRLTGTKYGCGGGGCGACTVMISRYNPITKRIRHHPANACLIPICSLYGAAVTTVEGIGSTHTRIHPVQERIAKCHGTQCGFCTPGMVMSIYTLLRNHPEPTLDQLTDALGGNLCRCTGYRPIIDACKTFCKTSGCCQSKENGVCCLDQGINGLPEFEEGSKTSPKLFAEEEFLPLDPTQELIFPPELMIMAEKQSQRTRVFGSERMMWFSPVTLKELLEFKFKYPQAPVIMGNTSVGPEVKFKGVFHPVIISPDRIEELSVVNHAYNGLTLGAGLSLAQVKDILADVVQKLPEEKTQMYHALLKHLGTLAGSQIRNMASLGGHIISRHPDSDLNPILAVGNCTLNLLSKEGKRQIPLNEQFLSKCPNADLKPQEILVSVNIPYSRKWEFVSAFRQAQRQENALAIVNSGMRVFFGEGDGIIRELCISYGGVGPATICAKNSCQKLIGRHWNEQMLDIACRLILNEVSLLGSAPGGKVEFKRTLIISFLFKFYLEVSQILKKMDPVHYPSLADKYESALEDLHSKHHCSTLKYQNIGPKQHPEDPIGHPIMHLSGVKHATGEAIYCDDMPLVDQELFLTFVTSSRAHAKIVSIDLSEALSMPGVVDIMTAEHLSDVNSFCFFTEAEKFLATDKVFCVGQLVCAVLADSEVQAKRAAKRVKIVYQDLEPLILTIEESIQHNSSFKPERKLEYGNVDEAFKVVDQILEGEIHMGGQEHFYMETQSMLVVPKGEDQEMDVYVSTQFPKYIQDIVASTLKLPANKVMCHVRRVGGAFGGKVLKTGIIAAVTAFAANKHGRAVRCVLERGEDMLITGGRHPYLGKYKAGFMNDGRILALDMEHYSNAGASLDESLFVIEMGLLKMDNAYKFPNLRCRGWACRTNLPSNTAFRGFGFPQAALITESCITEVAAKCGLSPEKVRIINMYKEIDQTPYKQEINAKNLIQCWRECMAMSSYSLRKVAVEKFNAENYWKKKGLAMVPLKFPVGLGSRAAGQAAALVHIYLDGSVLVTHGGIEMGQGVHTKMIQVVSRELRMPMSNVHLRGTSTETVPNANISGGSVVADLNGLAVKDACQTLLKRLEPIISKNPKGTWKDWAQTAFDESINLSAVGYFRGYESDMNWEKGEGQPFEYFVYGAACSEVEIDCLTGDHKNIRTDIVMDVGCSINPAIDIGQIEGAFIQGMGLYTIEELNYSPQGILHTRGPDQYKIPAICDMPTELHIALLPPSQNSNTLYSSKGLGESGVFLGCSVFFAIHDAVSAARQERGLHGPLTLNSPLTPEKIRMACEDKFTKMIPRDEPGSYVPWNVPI
# How it was run: (§1)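 Test compounds were incubated in triplicate at 1 µM in human liver cytosol (1 mg/mL protein) at 37 °C for 4 hours, with or without the aldehyde oxidase inhibitor raloxifene.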
# [2] = Clearance in rat at 1 mg/kg, iv; format: ADME, organism-based; settings: in vivo
# [3] = Cmax in rat at 3 mg/kg, po; format: ADME, organism-based; design: dose 3 mg/kg, route oral; settings: in vivo
# [4] = AUC (0 to infinity) in rat at 3 mg/kg, po; format: ADME, organism-based; design: dose 3 mg/kg, time infinity, route oral; settings: in vivo
# aldehyde oxidase [5] = molecular target: T1, aldehyde oxidase; experiment: Drug metabolism in human liver cytosol assessed as aldehyde oxidase-mediated metabolism by measuring amount of parent compound remaining measured over 4 hrs in presence of aldehyde oxidase inhibitor raloxifene by MS/MS analysis; format: ADME; settings: read-out: Stability; how it was run: as §1
# [6] = AUC in mouse at 30 mg/kg, po; format: ADME, organism-based; settings: in vivo
# [7] = Oral bioavailability in rat at 3 mg/kg; format: ADME, organism-based; settings: in vivo
# [8] = Cmax in mouse at 30 mg/kg, po; format: ADME, organism-based; design: dose 30 mg/kg, route oral; settings: in vivo
# [9] = Antiviral activity against Influenza A virus (A/Puerto Rico/8/34(H1N1)) infected in MDCK cells assessed as decrease in negative strand HA RNA levels after 20 hrs by bDNA hybridization method; format: functional, Influenza A virus (A/Puerto Rico/8/1934(H1N1))
# How it was run: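 Viral RNA in infected cells quantified by branched DNA assay. EC90 is the test-compound concentration giving viral RNA levels equal to 10% of control wells.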
# [10] = Half life in rat at 1 mg/kg, iv; format: ADME, organism-based; settings: in vivo
# [11] = Volume of distribution in steady state in rat at 1 mg/kg, iv; format: ADME, organism-based; settings: in vivo, read-out: Vdss
smiles,measurement,setting,value
O=C(N[C@@H]1CCC[C@H](Nc2nc(-c3c[nH]c4ncc(F)cc34)ncc2F)C1)N1CCCC1,remaining at 4 h,aldehyde oxidase [1],4%
same,clearance,[2],1.2 mL/min/kg
same,Cmax,[3],2600 ng/mL
same,AUC(0-inf),[4],30300 ng·h/mL
same,remaining at 4 h,aldehyde oxidase [5],99%
same,AUC,[6],336000 ng·h/mL
same,bioavailability,[7],82%
same,Cmax,[8],61100 ng/mL
same,EC90,"[9]; Influenza A virus, MDCK, 20 h",1 nM
same,half-life,[10],3.2 h
same,Vd,[11],0.3 L/kg
O=C(O)[C@H]1C2CCC(CC2)[C@@H]1Nc1nc(-c2n[nH]c3ncc(F)cc23)ncc1F,EC90,"[9]; Influenza A virus, MDCK, 20 h",3 nM
O=C(N[C@@H]1CCC[C@H](Nc2nc(-c3c[nH]c4ncc(F)cc34)ncc2F)C1)N1CCOCC1,remaining at 4 h,aldehyde oxidase [1],7%
same,remaining at 4 h,aldehyde oxidase [5],103%
O=C(N[C@@H]1CCC[C@H](Nc2nc(-c3n[nH]c4ncc(F)cc34)ncc2F)C1)c1ccsc1,remaining at 4 h,aldehyde oxidase [1],0%
same,remaining at 4 h,aldehyde oxidase [5],107%
same,EC90,"[9]; Influenza A virus, MDCK, 20 h",1 nM
Cn1cnc(C(=O)N[C@@H]2CCC[C@H](Nc3nc(-c4n[nH]c5ncc(F)cc45)ncc3F)C2)c1,remaining at 4 h,aldehyde oxidase [1],40%
same,remaining at 4 h,aldehyde oxidase [5],103%
same,EC90,"[9]; Influenza A virus, MDCK, 20 h",15 nM
O=C(N[C@@H]1CCC[C@H](Nc2nc(-c3c(C4CC4)[nH]c4ncc(F)cc34)ncc2F)C1)N1CCCC1,EC90,"[9]; Influenza A virus, MDCK, 20 h",> 3300 nM
O=C(N[C@@H]1CCC[C@H](Nc2nc(-c3c(CO)[nH]c4ncc(F)cc34)ncc2F)C1)N1CC[C@@H](F)C1,remaining at 4 h,aldehyde oxidase [1],105%
same,remaining at 4 h,aldehyde oxidase [5],114%
same,EC90,"[9]; Influenza A virus, MDCK, 20 h",10 nM
CC(O)c1[nH]c2ncc(F)cc2c1-c1ncc(F)c(N[C@H]2CCC[C@@H](NC(=O)N3CCCC3)C2)n1 (stereo in doubt; 21b),remaining at 4 h,aldehyde oxidase [1],99%
same,remaining at 4 h,aldehyde oxidase [5],99%
same,EC90,[9],460 nM
O=C(O)c1[nH]c2ncc(F)cc2c1-c1ncc(F)c(N[C@H]2CCC[C@@H](NC(=O)N3CCCC3)C2)n1,EC90,"[9]; Influenza A virus, MDCK, 20 h",2200 nM
O=C(N[C@@H]1CCC[C@H](Nc2nc(-c3c(CO)[nH]c4ncc(F)cc34)ncc2F)C1)N1CCCC1,remaining at 4 h,aldehyde oxidase [1],100%
same,clearance,[2],6.2 mL/min/kg
same,Cmax,[3],2800 ng/mL
same,AUC(0-inf),[4],9700 ng·h/mL
same,remaining at 4 h,aldehyde oxidase [5],96%
same,AUC,[6],101000 ng·h/mL
same,bioavailability,[7],100%
same,Cmax,[8],37700 ng/mL
same,EC90,"[9]; Influenza A virus, MDCK, 20 h",28 nM
same,half-life,[10],2.3 h
same,Vd,[11],0.6 L/kg
O=C(N[C@@H]1CCC[C@H](Nc2nc(-c3n[nH]c4ncc(F)cc34)ncc2F)C1)N1CCCC1,remaining at 4 h,aldehyde oxidase [1],1%
same,clearance,[2],7.7 mL/min/kg
same,Cmax,[3],200 ng/mL
same,AUC(0-inf),[4],1200 ng·h/mL
same,remaining at 4 h,aldehyde oxidase [5],101%
same,AUC,[6],44500 ng·h/mL
same,bioavailability,[7],15.3%
same,Cmax,[8],32100 ng/mL
same,EC90,"[9]; Influenza A virus, MDCK, 20 h",2 nM
same,half-life,[10],1.5 h
same,Vd,[11],0.4 L/kg
O=C(N[C@@H]1CCC[C@H](Nc2nc(-c3n[nH]c4ncc(F)cc34)ncc2F)C1)N1CC[C@@H](F)C1,remaining at 4 h,aldehyde oxidase [1],0.6%
same,remaining at 4 h,aldehyde oxidase [5],98%
same,EC90,"[9]; Influenza A virus, MDCK, 20 h",1 nM
Cc1[nH]c2ncc(F)cc2c1-c1ncc(F)c(N[C@H]2CCC[C@@H](NC(=O)N3CCCC3)C2)n1,remaining at 4 h,aldehyde oxidase [1],103%
same,remaining at 4 h,aldehyde oxidase [5],103%
same,EC90,"[9]; Influenza A virus, MDCK, 20 h",280 nM
CC(O)c1[nH]c2ncc(F)cc2c1-c1ncc(F)c(N[C@H]2CCC[C@@H](NC(=O)N3CCCC3)C2)n1 (stereo in doubt; 21a),EC90,[9],27 nM
O=C(N[C@@H]1CCC[C@H](Nc2nc(-c3c(/C=N/O)[nH]c4ncc(F)cc34)ncc2F)C1)N1CCCC1,EC90,"[9]; Influenza A virus, MDCK, 20 h",91 nM
O=C(N[C@@H]1CCC[C@H](Nc2nc(-c3n[nH]c4ncc(F)cc34)ncc2F)C1)N1CCOCC1,EC90,"[9]; Influenza A virus, MDCK, 20 h",14 nM
